# System: Fibroblast
# Experiment: Multiplex assay against human fibroblast
# Assay type: toxicity, cell-based
# Procedure, shortened: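 On a CQ1 microscope at 37°C and 5% CO2, live cells were imaged after compound addition. They had been stained at seeding with Hoechst33342, BioTracker Green Microtubule Cytoskeleton Dye, MitoTracker Red and Annexin V Alexa Fluor 680. CellPathfinder machine-learning gating assigned cells to Hoechst high-intensity objects or normal cells, normal cells to healthy, pyknosed or fragmented nuclei, and pyknosed cells to mitotic or apoptotic. Tubulin, mitochondrial-mass and membrane-permeability phenotypes are per cents of healthy-nucleus cells.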
# [1] = 12 h, 1 µM, compound concentration 1 uM, replicate 1
# [2] = 12 h, 1 µM, compound concentration 1 uM, replicate 2
# [3] = 12 h, 10 µM, compound concentration 10 uM, replicate 1
# [4] = 12 h, 10 µM, compound concentration 10 uM, replicate 2
# [5] = 24 h, 1 µM, compound concentration 1 uM, replicate 1
# [6] = 24 h, 1 µM, compound concentration 1 uM, replicate 2
# [7] = 24 h, 10 µM, compound concentration 10 uM, replicate 1
# [8] = 24 h, 10 µM, compound concentration 10 uM, replicate 2
smiles,measurement,setting,value
CNC(=O)c1ccc(Nc2nc(OC3CCCC3)c3c(-c4ccc5nc(C)oc5c4)c[nH]c3n2)c(OC)c1,Population Apoptotic (%),[1],69%
same,Population Fragmented Nuclei (%),[1],29%
same,Population Healthy Nuclei (%),[1],53%
same,Population Hoechst High Intensity Objects (%),[1],10%
same,Population Membrane Permeable-Phenotype (%),[1],46%
same,Population Mitochondria Different-Phenotype (%),[1],5%
same,Population Mitotic Cells (%),[1],30%
same,Population Normal (%),[1],89%
same,Population Pyknosed Nuclei (%),[1],17%
same,Population Tubulin-Different-Phenotype (%),[1],80%
same,Total Cell Count,[1],237
same,Population Apoptotic (%),[2],33%
same,Population Fragmented Nuclei (%),[2],60%
same,Population Healthy Nuclei (%),[2],34%
same,Population Hoechst High Intensity Objects (%),[2],33%
same,Population Membrane Permeable-Phenotype (%),[2],45%
same,Population Mitochondria Different-Phenotype (%),[2],9%
same,Population Mitotic Cells (%),[2],66%
same,Population Normal (%),[2],66%
same,Population Pyknosed Nuclei (%),[2],4%
same,Population Tubulin-Different-Phenotype (%),[2],86%
same,Total Cell Count,[2],96
same,Population Apoptotic (%),[3],77%
same,Population Fragmented Nuclei (%),[3],33%
same,Population Healthy Nuclei (%),[3],50%
same,Population Hoechst High Intensity Objects (%),[3],14%
same,Population Membrane Permeable-Phenotype (%),[3],14%
same,Population Mitotic Cells (%),[3],22%
same,Population Normal (%),[3],85%
same,Population Pyknosed Nuclei (%),[3],16%
same,Population Tubulin-Different-Phenotype (%),[3],26%
same,Total Cell Count,[3],194
same,Population Apoptotic (%),[4],33%
same,Population Fragmented Nuclei (%),[4],60%
same,Population Healthy Nuclei (%),[4],27%
same,Population Hoechst High Intensity Objects (%),[4],40%
same,Population Membrane Permeable-Phenotype (%),[4],30%
same,Population Mitochondria Different-Phenotype (%),[4],7%
same,Population Mitotic Cells (%),[4],66%
same,Population Normal (%),[4],59%
same,Population Pyknosed Nuclei (%),[4],12%
same,Population Tubulin-Different-Phenotype (%),[4],23%
same,Population Apoptotic (%),[5],67%
same,Population Fragmented Nuclei (%),[5],36%
same,Population Healthy Nuclei (%),[5],41%
same,Population Hoechst High Intensity Objects (%),[5],10%
same,Population Membrane Permeable-Phenotype (%),[5],26%
same,Population Mitochondria Different-Phenotype (%),[5],11%
same,Population Mitotic Cells (%),[5],32%
same,Population Normal (%),[5],89%
same,Population Pyknosed Nuclei (%),[5],22%
same,Population Tubulin-Different-Phenotype (%),[5],79%
same,Total Cell Count,[5],265
same,Population Apoptotic (%),[6],100%
same,Population Fragmented Nuclei (%),[6],62%
same,Population Healthy Nuclei (%),[6],35%
same,Population Hoechst High Intensity Objects (%),[6],35%
same,Population Membrane Permeable-Phenotype (%),[6],19%
same,Population Mitochondria Different-Phenotype (%),[6],19%
same,Population Mitotic Cells (%),[6],0%
same,Population Normal (%),[6],64%
same,Population Pyknosed Nuclei (%),[6],1%
same,Population Tubulin-Different-Phenotype (%),[6],90%
same,Total Cell Count,[6],92
same,Population Fragmented Nuclei (%),[7],28%
same,Population Healthy Nuclei (%),[7],52%
same,Population Hoechst High Intensity Objects (%),[7],23%
same,Population Membrane Permeable-Phenotype (%),[7],5%
same,Population Mitochondria Different-Phenotype (%),[7],3%
same,Population Normal (%),[7],76%
same,Population Pyknosed Nuclei (%),[7],19%
same,Population Tubulin-Different-Phenotype (%),[7],19%
same,Total Cell Count,[7],193
same,Population Apoptotic (%),[8],71%
same,Population Fragmented Nuclei (%),[8],60%
same,Population Healthy Nuclei (%),[8],25%
same,Population Hoechst High Intensity Objects (%),[8],40%
same,Population Membrane Permeable-Phenotype (%),[8],7%
same,Population Mitochondria Different-Phenotype (%),[8],7%
same,Population Mitotic Cells (%),[8],28%
same,Population Normal (%),[8],60%
same,Population Pyknosed Nuclei (%),[8],13%
same,Population Tubulin-Different-Phenotype (%),[8],23%
same,Total Cell Count,[8],85
Cc1ccc2nc(NCCN)c3ncc(C)n3c2c1.O=C(O)C(F)(F)F.O=C(O)C(F)(F)F,Population Apoptotic (%),[1],78%
same,Population Fragmented Nuclei (%),[1],28%
same,Population Healthy Nuclei (%),[1],60%
same,Population Hoechst High Intensity Objects (%),[1],11%
same,Population Membrane Permeable-Phenotype (%),[1],5%
same,Population Mitochondria Different-Phenotype (%),[1],1%
same,Population Mitotic Cells (%),[1],21%
same,Population Normal (%),[1],88%
same,Population Tubulin-Different-Phenotype (%),[1],3%
same,Total Cell Count,[1],243
same,Population Apoptotic (%),[2],50%
same,Population Fragmented Nuclei (%),[2],65%
same,Population Healthy Nuclei (%),[2],23%
same,Population Hoechst High Intensity Objects (%),[2],51%
same,Population Membrane Permeable-Phenotype (%),[2],11%
same,Population Mitochondria Different-Phenotype (%),[2],22%
same,Population Mitotic Cells (%),[2],50%
same,Population Normal (%),[2],48%
same,Population Pyknosed Nuclei (%),[2],10%
same,Population Tubulin-Different-Phenotype (%),[2],11%
same,Total Cell Count,[2],78
same,Population Apoptotic (%),[3],76%
same,Population Fragmented Nuclei (%),[3],33%
same,Population Healthy Nuclei (%),[3],52%
same,Population Hoechst High Intensity Objects (%),[3],21%
same,Population Membrane Permeable-Phenotype (%),[3],5%
same,Population Mitochondria Different-Phenotype (%),[3],3%
same,Population Mitotic Cells (%),[3],23%
same,Population Normal (%),[3],78%
same,Population Pyknosed Nuclei (%),[3],13%
same,Population Tubulin-Different-Phenotype (%),[3],11%
same,Total Cell Count,[3],309
same,Population Apoptotic (%),[4],66%
same,Population Fragmented Nuclei (%),[4],57%
same,Population Healthy Nuclei (%),[4],26%
same,Population Hoechst High Intensity Objects (%),[4],36%
same,Population Membrane Permeable-Phenotype (%),[4],6%
same,Population Mitochondria Different-Phenotype (%),[4],33%
same,Population Mitotic Cells (%),[4],33%
same,Population Normal (%),[4],63%
same,Population Pyknosed Nuclei (%),[4],15%
same,Population Tubulin-Different-Phenotype (%),[4],46%
same,Total Cell Count,[4],90
same,Population Apoptotic (%),[5],64%
same,Population Fragmented Nuclei (%),[5],22%
same,Population Healthy Nuclei (%),[5],59%
same,Population Hoechst High Intensity Objects (%),[5],11%
same,Population Membrane Permeable-Phenotype (%),[5],4%
same,Population Mitochondria Different-Phenotype (%),[5],0%
same,Population Mitotic Cells (%),[5],35%
same,Population Normal (%),[5],88%
same,Population Pyknosed Nuclei (%),[5],17%
same,Population Tubulin-Different-Phenotype (%),[5],2%
same,Total Cell Count,[5],253
same,Population Apoptotic (%),[6],66%
same,Population Fragmented Nuclei (%),[6],64%
same,Population Healthy Nuclei (%),[6],27%
same,Population Hoechst High Intensity Objects (%),[6],43%
same,Population Membrane Permeable-Phenotype (%),[6],0%
same,Population Mitochondria Different-Phenotype (%),[6],20%
same,Population Mitotic Cells (%),[6],33%
same,Population Normal (%),[6],56%
same,Population Pyknosed Nuclei (%),[6],8%
same,Population Tubulin-Different-Phenotype (%),[6],0%
same,Total Cell Count,[6],65
same,Population Apoptotic (%),[7],81%
same,Population Fragmented Nuclei (%),[7],35%
same,Population Healthy Nuclei (%),[7],50%
same,Population Hoechst High Intensity Objects (%),[7],23%
same,Population Membrane Permeable-Phenotype (%),[7],5%
same,Population Mitochondria Different-Phenotype (%),[7],0%
same,Population Mitotic Cells (%),[7],18%
same,Population Normal (%),[7],76%
same,Population Pyknosed Nuclei (%),[7],13%
same,Population Tubulin-Different-Phenotype (%),[7],3%
same,Total Cell Count,[7],370
same,Population Apoptotic (%),[8],77%
same,Population Fragmented Nuclei (%),[8],47%
same,Population Healthy Nuclei (%),[8],35%
same,Population Hoechst High Intensity Objects (%),[8],39%
same,Population Membrane Permeable-Phenotype (%),[8],15%
same,Population Mitochondria Different-Phenotype (%),[8],15%
same,Population Mitotic Cells (%),[8],22%
same,Population Normal (%),[8],60%
same,Population Pyknosed Nuclei (%),[8],16%
same,Population Tubulin-Different-Phenotype (%),[8],52%
same,Total Cell Count,[8],88

# — ChEMBL document CHEMBL4689842, “EUbOPEN Chemogenomics Library wave 1” (2021)
